Screens deposited in PubChem by Broad Institute.
A selection: hits, their analogues and other compounds. The true share with any hit is near 3.1%.
FGF22 binding: shifts melting point of recombinant human FGF22; Q9HCT0; recombinant FGF22 thermal shift, SYPRO orange fluorescence; percent of sucrose octasulfate shift, DMSO zero; activity (Tm shift, normalised), % at 9.99 µM; 340,000 compounds, 1.5% hits;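 active means mean Tm shift, scaled 0 neutral to 100 positive control, at about 1.3% or above, every replicate too, limit read from the data; inconclusive means no clear call, values can overlap the other calls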
Target sequence (Q9HCT0 whole entry, looked up): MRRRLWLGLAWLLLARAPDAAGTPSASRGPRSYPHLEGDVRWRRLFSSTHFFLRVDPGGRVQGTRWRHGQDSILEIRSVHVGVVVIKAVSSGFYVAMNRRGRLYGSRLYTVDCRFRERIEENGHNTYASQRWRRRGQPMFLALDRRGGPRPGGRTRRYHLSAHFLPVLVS
EWS-Fli block: blocks EWS/Fli oncoprotein-driven transcription; A673 NR0B1-luciferase reporter, viability-normalised; inhibition, % at 12.6 µM; 350,000 compounds, 0.67% hits; AID 651661;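 active means mean inhibition of at least 50% after viability correction, with every replicate also passing that limit; inconclusive means mean reaches 50% but only one of two replicates passes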;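 further: firefly luciferase signal divided by Alamar Blue viability fluorescence both relative to DMSO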
Env fusion inh: HIV envelope-mediated fusion inhibition | HeLa-JRFL Env/CEM21 cell fusion, luciferase | inhibition, % at 12.3 µM | 360,000 compounds, 1.1% hits | AID 651610;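 active means mean replicate inhibition score of at least 50 and every replicate individually at or above 50; inconclusive means only one of the two criteria met; inactive means mean below 50 and not all replicates reaching 50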
PGC1a acetyl inh: modulators of PGC1a acetylation | U2OS PGC1a acetylation, AlphaScreen anti-acetyl-lysine; with virally co-expressed GCN5 acetyltransferase | inhibition, % at 15.6 µM | 350,000 compounds, 0.17% hits | AID 651687;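 active means every replicate shows inhibition of at least 40%; inconclusive means mean inhibition at least 40% but some replicate below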
PAX8 inh HTS: inhibitors of PAX8 transcriptional activity in RMG-I cells; inhibition, % at 12.6 µM; AID 652154; RMG-I TPO-luciferase reporter, SteadyGlo, 24 h; 360,000 compounds, 1.2% hits;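 active means mean replicate inhibition at least 60% with every replicate also reaching 60%; inconclusive means only one of the two criteria is met; inactive means mean below 60% and not all replicates reaching 60%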;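 further: luciferase light reporting Pax8 driven TPO promoter activity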
FN deposition inh: fibronectin deposition inhibition; 350,000 compounds, 0.086% hits; inhibition, % at 12.6 µM; AH1F fibroblasts, Alexa488-fibronectin deposition fluorescence, overnight;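 active means mean inhibition across replicates of 30% or more, regardless of how many single replicates reach that level; inconclusive means mean under 30% yet at least half of replicates reach 30%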
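Material – AH1F fibroblast monolayer, labelled fibronectin deposition · Reagent – labelled fibronectin 24 nM · Timing – 1 h adhesion, overnight exposure · Measured by – fluorescence at 485 nm excitation, 525 nm emission · Read-out – inhibition of fibronectin deposition signal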
Each line names hits and unclear results; the compound was inactive in the other large screens; [ ] = another dose, or the depositor's remark.

O=C(N/N=C/c1c(O)ccc2ccccc12)c1cccnc1	PAX8 inh HTS 70.4
CCCNC(=O)CCCCn1c(=S)[nH]c2c([nH]c3ccc(OC)cc32)c1=O	FGF22 binding 43
Cc1ccc(OCC(=O)Nc2ccccc2-c2ccccc2NC(=O)COc2ccc(C)cc2)cc1	Env fusion inh 91.1 (no result: FGF22 binding, EWS-Fli block, PGC1a acetyl inh)
C[C@H](CO)N1C[C@H](C)[C@@H](CN(C)CC2CCCCC2)OCCCC[C@H](C)Oc2ccc(NS(=O)(=O)c3ccc(Cl)cc3)cc2C1=O	none (no result: FN deposition inh)
COc1ccc(/C=N/NC(=S)Nc2ccccc2)cc1	FGF22 binding 45 (no result: PGC1a acetyl inh)
O=C(Cc1ccncc1)Nc1ccc2c(c1)[C@H]1C[C@@H](CC(=O)N3CCc4ccccc4C3)O[C@H](CO)[C@H]1O2	none (no result: FN deposition inh)
CCCNC(=O)C[C@H]1C[C@@H]2c3cc(NC(=O)CC4CC4)ccc3O[C@@H]2[C@H](CO)O1	none (no result: Env fusion inh, PAX8 inh HTS)
CNC[C@H]1Oc2cc(C#Cc3ccccc3F)ccc2S(=O)(=O)N([C@@H](C)CO)C[C@@H]1C	none (no result: FGF22 binding)
C[C@@H]1CN([C@H](C)CO)C(=O)c2cc(NC(=O)Nc3ccc(F)cc3)ccc2O[C@@H](C)CCCCO[C@@H]1CN(C)Cc1ccncc1	none
C[C@H]1CN([C@@H](C)CO)S(=O)(=O)c2ccc(C#Cc3ccccc3F)cc2O[C@@H]1CN(C)C	none (no result: PAX8 inh HTS)
N#Cc1ccc(C#Cc2ccc3oc4ccccc4c(=O)c3c2)cc1	none
CC(=O)Nc1ccc(Nc2nc(Cl)nc(Nc3ccc(NC(C)=O)cc3)n2)cc1	FGF22 binding 44 (no result: PGC1a acetyl inh)
CSc1ccc(/C=N/n2c(C3CCCCC3)n[nH]c2=S)cc1	none
C[C@@H]1CN([C@@H](C)CO)C(=O)c2ccccc2-c2ccccc2CO[C@@H]1CN(C)Cc1ccc(F)cc1	none (no result: FGF22 binding, EWS-Fli block, Env fusion inh, PGC1a acetyl inh, PAX8 inh HTS)
COCCCNC(=S)N1CCN(c2nc(-c3ccc(F)cc3)cs2)CC1	Env fusion inh 108
Cc1c(NC(=O)c2cc3c(s2)-c2ccccc2OC3)cccc1[N+](=O)[O-]	Env fusion inh 87 (no result: FGF22 binding, EWS-Fli block, PGC1a acetyl inh)
Cc1noc(C)c1NC(=O)Nc1ccc2c(c1)CC(=O)N([C@H](C)CO)C[C@@H](C)[C@H](CN(C)S(=O)(=O)c1ccc(Cl)cc1)O2	none (no result: FN deposition inh)
C[C@H]1CCCCO[C@H](CN(C)Cc2ccccc2)[C@@H](C)CN([C@@H](C)CO)C(=O)c2cc(NC(=O)Cc3ccccc3)ccc2O1	none
CC(C)(C)OC(=O)C1=CC[C@@H](c2ccc(Cl)c(Cl)c2)N(S(=O)(=O)c2ccc(F)cc2)[C@H]1c1cccc(F)c1	Env fusion inh 93
Cc1ccccc1/C=C/C(=O)N1CCOCC1	FGF22 binding 43
CNC(=O)c1ccsc1NC(=O)CCS(=O)(=O)c1ccc(C)cc1	none (no result: PGC1a acetyl inh)
Cc1ccc(NC(=O)COC(=O)CCc2c[nH]c3ccccc23)cc1[N+](=O)[O-]	FGF22 binding 43
Cc1cccn2c(=O)nc(SCC(=O)Nc3cccc4ccccc34)nc12	Env fusion inh 87.7 (no result: PGC1a acetyl inh, PAX8 inh HTS)
C[C@@H]1CN([C@H](C)CO)C(=O)Cc2cc(NS(=O)(=O)c3ccc(F)cc3)ccc2O[C@@H]1CN(C)Cc1ccc(Cl)c(Cl)c1	none (no result: FGF22 binding, FN deposition inh)
COc1cc(/C=N/NC(=S)Nc2cccc(C(=O)O)c2)ccc1O	EWS-Fli block 81, PAX8 inh HTS 80
CCOC(=O)c1sc(=S)n(C)c1NC(=O)c1ccccc1Cl	PAX8 inh HTS 76 (no result: Env fusion inh, PGC1a acetyl inh)
CN1CCN(C(=O)C[C@@H]2CC[C@@H]3[C@H](COC[C@@H](O)CN3C(=O)C3CCCC3)O2)CC1	none (no result: Env fusion inh)
COc1cccc(CN2CC3(C2)CN(C(=O)C2CC2)[C@H](CO)c2[nH]c4cc(OC)ccc4c23)c1	none (no result: Env fusion inh, PAX8 inh HTS)
Cc1ccc(SCCC(=O)Nc2ccccc2Br)cc1	FGF22 binding 42.9
CCCNC(=O)Cn1c(=O)/c(=C/c2ccc(-c3cccc([N+](=O)[O-])c3)o2)s/c1=C\C(=O)C(C)(C)C	FGF22 binding 44
COc1ccc(-c2ccc(/C=N/NC(=O)Cc3nnc(N)s3)o2)cc1Cl	PGC1a acetyl inh 56.8
CCCOc1ccccc1C1NC(=O)NC(C)=C1C(=O)OCc1ccccc1 (centres undefined)	none (no result: FGF22 binding, EWS-Fli block, Env fusion inh, PAX8 inh HTS, FN deposition inh)
COCC(=O)N1[C@@H]2CN(C(=O)Nc3ccccc3Cl)c3ccccc3[C@@H]2[C@@H]1CO	none (no result: Env fusion inh)
Cc1ccc2c(c1)NC(=O)c1cc([N+](=O)[O-])ccc1O2	none (no result: PGC1a acetyl inh)
CCN(CC(O)CON=C1c2ccccc2-c2ccccc21)S(=O)(=O)c1ccc(C)cc1 (centres undefined)	Env fusion inh 79.1 (no result: FGF22 binding, EWS-Fli block, PGC1a acetyl inh)
Cc1ccc2c(c1)-n1c(nc3ccccc3c1=O)C(Cc1ccc(O)cc1)NC2=O (centres undefined)	none (no result: PGC1a acetyl inh)
O=C(NCc1ccccc1)[C@]1(Cc2ccccc2)N=C(c2ccc(OCCCO)cc2)O[C@@H]1c1ccccc1	PAX8 inh HTS 93.9 (no result: FN deposition inh)
O=C(CCS(=O)(=O)c1ccccc1)Nc1ncc([N+](=O)[O-])s1	PAX8 inh HTS 78.2
Cc1noc(C)c1S(=O)(=O)Nc1ccc2c(c1)C(=O)N([C@@H](C)CO)C[C@@H](C)[C@@H](CN(C)Cc1ccncc1)OCCCC[C@@H](C)O2	none (no result: FN deposition inh)
O=C(c1ccc(S(=O)(=O)NCc2ccco2)cc1)N1CCN(Cc2ccccc2)CC1	FGF22 binding 43.8 (no result: PGC1a acetyl inh)
CC(=O)N(C)C[C@@H]1Oc2cc(/C=C/c3ccccc3)ccc2S(=O)(=O)N([C@@H](C)CO)C[C@H]1C	none (no result: PAX8 inh HTS, FN deposition inh)
O=C(CCCC(=O)OCC(Cl)=C(Cl)Cl)Nc1ccc(F)cc1	PAX8 inh HTS 103 (no result: Env fusion inh)
O=C(C[C@H]1C=C[C@@H](NC(=O)Nc2ccccc2F)[C@H](CO)O1)NCc1ccc(-c2ccccc2)cc1	Env fusion inh 56.6[16.7 µM]
Cc1[nH][nH]c(=O)c1/C=N/N1CCOCC1	FGF22 binding 43 (no result: PGC1a acetyl inh)
O=C(c1ccc(C(F)(F)F)cc1)N(CCCn1ccnc1)C(c1ccccn1)c1nc2ccccc2[nH]1 (centres undefined)	Env fusion inh 65
COc1cc(C(=O)NC2CCN(C)CC2)ccc1Nc1ncc2c(n1)N(C1CCCCC1)CCC(=O)N2C	EWS-Fli block 75.8 (no result: PGC1a acetyl inh)
COc1ccc2c3c([nH]c2c1)[C@H](CO)N(C(=O)C1CCCC1)CC31CCN(Cc2cccc(F)c2)CC1	none (no result: Env fusion inh, PAX8 inh HTS, FN deposition inh)
COc1ccc([Si](C)(C)[C@H]2[C@H](CCO)O[C@@]3(C(=O)N(C)c4ccccc43)[C@@H]2C)cc1	none (no result: FN deposition inh)
CC(=O)C1=C(C)NC(=S)NC1c1ccccc1 (centres undefined)	Env fusion inh 74 (no result: FGF22 binding, PGC1a acetyl inh)
CCc1c(C)nc(SCC(=O)N2CCN(c3ccccc3OC)CC2)[nH]c1=O	none
CCCCN(C)C(=O)c1oc2ccc(S(=O)(=O)N3CCCCCC3)cc2c1C	Env fusion inh 61 (no result: FGF22 binding, EWS-Fli block, PAX8 inh HTS)
